Results published in paper PMC6468299 (Nucleic Acids Research, 2019).
pIC50: −log10 of the molar value. Read-outs that look alike come from different tables or passages of the source. Marks after values point to notes of the source that are not given here.

Key:
[1] = system: Molt-4 (blood); assay: Cytotoxicity, sulforhodamine B assay, Molt-4; format: cell-based, human; details: day 11
Outline: (§1)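 Cells were grown 1 week in glucose- or galactose-containing medium, then seeded in 96-well plates. iCell cardiomyocytes were seeded on gelatin-coated plates and grown 5 days. Test compounds in 1:1 ethanol:water were added at each media change on days 0, 3, 7 and 10 (four doses), at up to 250 μM. Final ethanol was 2.5% at 250 μM and 1% otherwise. Total protein was read by sulforhodamine B on day 11. CC50 was fitted from triplicates.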

[2] = system: HepG2 (liver); assay: Cytotoxicity, sulforhodamine B assay, HepG2; format: cell-based, human; details: day 11, four doses
Outline: as §1

[3] = system: Caki-1 (kidney); assay: Cytotoxicity, sulforhodamine B assay, Caki-1; format: cell-based, human; details: day 11
Outline: as §1

[4] = system: SkMC (muscle); assay: Cytotoxicity, sulforhodamine B assay, SkMC; format: cell-based, human; details: SkMC, day 11
Outline: as §1

[5] = format: in vivo, Sprague Dawley rats; details: single 30 mg/kg sc; for amount excreted in bile: rat bile collected over 168 h; for amount excreted in urine: rat urine collected over 168 h
Outline: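 Rats (3 male, 3 female) received a single subcutaneous 30 mg/kg dose of test GalNAc–siRNA. Liver, kidney, heart, plasma, urine and bile were sampled, with urine and bile collected over 168 h. Samples were ACN/water-precipitated, dried and dephosphorylated with calf intestinal alkaline phosphatase (pH 8.0, 37°C, 1 h). 2′-F-nucleosides were quantified by LC-MS/MS against matrix standards ([…]). Values are group means.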

[6] = system: COLO 205 (intestine); assay: Cytotoxicity, sulforhodamine B assay, COLO 205; format: cell-based, human; details: day 11
Outline: as §1

[7] = system: SNB-78 (CNS); assay: Cytotoxicity, sulforhodamine B assay, SNB-78; format: cell-based, human; details: for CC50: day 11
Outline: as §1

[8] = In vitro metabolism of 2′-F-monomers in human liver S9; format: in vitro ADME; details: 10 μM, human liver S9 1 mg/ml, 37°C, 1 h
[9] = Cytotoxicity, sulforhodamine B assay, Molt-4; format: cell-based, human; details: human, Molt-4 cells (blood), day 11
Outline: as §1

[10] = Cytotoxicity, sulforhodamine B assay, HepG2; format: cell-based, human; details: human, HepG2 cells (liver), day 11, four doses
Outline: as §1

[11] = Cytotoxicity, sulforhodamine B assay, Caki-1; format: cell-based, human; details: human, Caki-1 cells (kidney), day 11
Outline: as §1

[12] = Cytotoxicity, sulforhodamine B assay, iCell cardiomyocytes; format: cell-based; details: human, iCell cardiomyocytes (heart)
Outline: as §1

[13] = Cytotoxicity, sulforhodamine B assay, SkMC; format: cell-based, human; details: human, SkMC cells (muscle), CC50, SkMC, day 11
Outline: as §1

[14] = Cytotoxicity, sulforhodamine B assay, COLO 205; format: cell-based, human; details: human, COLO 205 cells (intestine), day 11
Outline: as §1

[15] = Cytotoxicity, sulforhodamine B assay, SNB-78; format: cell-based, human; details: human, SNB-78 cells (CNS), day 11
Outline: as §1

[16] = system: mitochondrial DNA (MT-CO1); assay: Mitochondrial DNA quantification by qPCR; format: cell-based, human; details: across all cell lines, at ≤4 μM, day 11
Outline: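 Cells were treated as in the 11-day, four-dose cytotoxicity protocol in glucose or galactose medium. DNA was then quantified by TaqMan qPCR, with nuclear DNA measured using a succinate dehydrogenase-specific probe.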

[17] = system: human cellular polymerases; details: cited from earlier work

Q: What does the source list for `Nc1nc2c(ncn2[C@@H]2O[C@H](CO)[C@@H](O)[C@H]2F)c(=O)[nH]1` [2′-F-G, 2′-F-guanosine]?
A: CC50 ([1]; Molt-4, Galactose media): 12 µM; CC50 ([1]; Molt-4, Glucose media): 15 µM; CC50 ([2]; HepG2, Galactose media): 112 µM; CC50 ([2]; HepG2, Glucose media): 115 µM; CC50 ([3]; Caki-1, Galactose media): 30 µM; CC50 ([3]; Caki-1, Glucose media): 32 µM; CC50 ([4]; Galactose media): 110 µM; CC50 ([4]; Glucose media): 127 µM; amount excreted in bile ([5]; ALN-TTRSC02 (ESC)): <0.0004* μg; amount excreted in bile ([5]; revusiran (STC)): 0.042 µg; % dose excreted in bile ([5]; rat bile over 168 h, ALN-TTRSC02 (ESC)): <0.0003* % dose; Cmax ([5]; rat heart, ALN-TTRSC02 (ESC)): < 0.5 µM; Cmax ([5]; rat heart, revusiran (STC)): < 0.5 µM; Cmax ([5]; rat kidney, ALN-TTRSC02 (ESC)): < 0.5 µM; AUClast ([5]; rat kidney, revusiran (STC)): 150 µM·h; Cmax ([5]; rat kidney, revusiran (STC)): 2.6 µM; t1/2 (elimination half-life) ([5]; rat kidney, revusiran (STC)): 46.9 h; tmax ([5]; rat kidney, revusiran (STC)): 16 h; AUClast ([5]; rat liver, ALN-TTRSC02 (ESC)): 138 µM·h; tmax ([5]; rat liver, ALN-TTRSC02 (ESC)): 48 h; Cmax ([5]; rat liver, monomer liberated from ALN-TTRSC02 (ESC)): 1.7 µM; Cmax ([5]; rat liver, monomer liberated from revusiran (STC)): 10.8 µM; AUClast ([5]; rat liver, revusiran (STC)): 722 µM·h; tmax ([5]; rat liver, revusiran (STC)): 36 h; Cmax ([5]; rat plasma, ALN-TTRSC02 (ESC)): < 0.03 µM; Cmax ([5]; rat plasma, revusiran (STC)): < 0.03 µM; amount excreted in urine ([5]; ALN-TTRSC02 (ESC)): <0.003* μg; amount excreted in urine ([5]; revusiran (STC)): 1.3 µg; % dose excreted in urine ([5]; rat urine over 168 h, ALN-TTRSC02 (ESC)): <0.002* % dose; CC50 ([6]; COLO 205, Galactose media): 22 µM; CC50 ([6]; COLO 205, Glucose media): 19 µM; decrease of CC50 in galactose compared to glucose media ([7]; SNB-78): 2–10 fold; CC50 ([7]; SNB-78, Galactose media): 12 µM; CC50 ([7]; SNB-78, Glucose media): 35 µM; metabolic fate of 2′-F-nucleoside [8]: stable

Q: Which CC50 at 11 days ([9]; CC50, Molt-4, Galactose media) does the source give for `Nc1ccn([C@H]2CC[C@@H](CO)O2)c(=O)n1` [ddC, 2′,3′-Dideoxycytidine] here?
A: > 20 µM

Q: And the CC50 at 11 days ([9]; CC50, Molt-4, Glucose media)?
A: 8.7 µM

Q: And the CC50 at 11 days ([10]; CC50, HepG2, Galactose media)?
A: > 20 µM

Q: What about the CC50 at 11 days ([10]; CC50, HepG2, Glucose media) of the same compound?
A: > 20 µM

Q: And the CC50 at 11 days ([11]; CC50, Caki-1, Galactose media)?
A: > 20 µM

Q: And the CC50 at 11 days ([11]; CC50, Caki-1, Glucose media)?
A: > 20 µM

Q: And the CC50 at 11 days [12]?
A: > 250 µM

Q: And the CC50 at 11 days ([13]; Galactose media)?
A: > 20 µM

Q: What about the CC50 at 11 days ([13]; Glucose media) of the same compound?
A: > 20 µM

Q: What about the CC50 at 11 days ([14]; CC50, COLO 205, Galactose media) of the same compound?
A: > 20 µM

Q: And the CC50 at 11 days ([14]; CC50, COLO 205, Glucose media)?
A: > 20 µM

Q: What about the CC50 at 11 days ([15]; CC50, SNB-78, Galactose media) of the same compound?
A: > 20 µM

Q: What about the CC50 at 11 days ([15]; CC50, SNB-78, Glucose media) of the same compound?
A: > 20 µM

Q: And the “reduction in mitochondrial DNA synthesis” value [16]?
A: 70–80%

Q: With `C[C@@]1(F)[C@H](O)[C@@H](COP(=O)(O)OP(=O)(O)OP(=O)(O)O)O[C@H]1n1ccc(=O)[nH]c1=O` [triphosphate form of Sofosbuvir] as the compound, how does the pIC50 [17] read?
A: < 3.70
